Shown are actives, neighbours in structure and some others; about 3.3% of the full set was active somewhere.
rCAG binder-1 – molecules binding r(CAG) RNA repeats; r(CAG) RNA repeat, TO-PRO-1 dye displacement fluorescence; inhibition, % at 3 µM; actives 1.3% (n = 370,000);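 active means inhibition above the plate cutoff, the mean of all test compounds on that plate plus 3 SD, cut at about 35% in these data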;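 further: 0% = DMSO alone and 100% = 100 µM mitoxantrone as full dye displacement; higher means more dye released from RNA so lower well fluorescence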
PRMT1 FP inh – PRMT1 (human) inhibition, primary screen; Q99873; recombinant PRMT1, activity-based probe fluorescence polarization; inhibition, % at 2.79 µM; actives 1.3% (n = 370,000);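 active means inhibition above about 21% made by adding two undisclosed values, limit read from the data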
Target sequence (Q99873 whole entry, looked up): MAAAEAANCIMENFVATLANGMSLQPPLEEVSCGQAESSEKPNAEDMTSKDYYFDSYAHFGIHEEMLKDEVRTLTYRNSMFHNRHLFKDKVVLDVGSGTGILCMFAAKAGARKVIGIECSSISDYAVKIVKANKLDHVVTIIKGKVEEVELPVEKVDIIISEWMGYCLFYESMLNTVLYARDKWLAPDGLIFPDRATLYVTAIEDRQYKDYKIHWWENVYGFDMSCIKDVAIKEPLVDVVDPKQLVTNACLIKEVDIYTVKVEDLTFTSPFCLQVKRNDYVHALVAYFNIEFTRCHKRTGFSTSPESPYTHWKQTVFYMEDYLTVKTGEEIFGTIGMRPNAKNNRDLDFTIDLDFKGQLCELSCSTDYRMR
SIAE inh – blocks human sialic acid acetylesterase | AID 1053197 | SIAE FP-Rh probe binding, fluorescence polarization | inhibition, % at 9.66 µM | actives 0.69% (n = 370,000) | Q9HAT2;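 active means inhibition above a cutoff: mean of compounds within the control limits plus 3 SD of those, cut at about 17% in these data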;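 further: 0% = plate median of compound wells and 100% = probe without SIAE protein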
HTRA1 inh – blocks human HTRA1 serine peptidase | recombinant HTRA1, FP-rhodamine activity-based probe, fluorescence polarization | AID 504803 | actives 0.5% (n = 340,000) | inhibition, % at 5.96 µM; in the data active means inhibition above about 36%;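 further: 0% = enzyme with DMSO and 100% = wells lacking enzyme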
mABHD4 FP – inhibits mouse alpha/beta hydrolase domain 4. actives 0.54% (n = 370,000). inhibition, % at 8.92 µM. Q8VD66. purified mABHD4, FP-Rh probe fluorescence polarization;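 active means inhibition exceeding the mean over every tested compound plus 3 SD, cut at about 30% in these data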;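 further: 0% = plate median of compound wells and 100% = S159A mutant with DMSO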
Target sequence (Q8VD66 whole entry, looked up, the tested form may be a part): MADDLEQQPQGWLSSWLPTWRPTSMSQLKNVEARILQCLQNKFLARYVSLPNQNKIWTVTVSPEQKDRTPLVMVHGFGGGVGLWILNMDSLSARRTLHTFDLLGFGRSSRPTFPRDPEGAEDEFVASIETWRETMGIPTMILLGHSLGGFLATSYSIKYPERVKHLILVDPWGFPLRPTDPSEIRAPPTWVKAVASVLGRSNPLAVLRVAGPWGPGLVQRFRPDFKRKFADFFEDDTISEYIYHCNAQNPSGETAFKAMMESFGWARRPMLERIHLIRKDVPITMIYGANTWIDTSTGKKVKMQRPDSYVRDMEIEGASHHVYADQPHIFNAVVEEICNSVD
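System: mouse ABHD4 enzyme, wild type / Medium: HEPES pH 7.0, NaCl, Pluronic buffer / Reagent: FP-Rh activity-based fluorescent probe / Control set: S159A mutant high control, sample median low control / Detection: fluorescence polarization with parallel and perpendicular emission, 525/598 nm / Schedule: 45 min + 60 min at 25 °C / Compound dosing: 8.92 µM, single dose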
rCAG bind conf – r(CAG) RNA repeat binding, confirmation. TO-PRO-1 dye displacement fluorescence. shares compounds with rCAG binder-1. inhibition, % at 3 µM. actives 70% (n = 4,300);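 active means inhibition above a per-plate cutoff, the mean inhibition of sample wells plus 3 SD, cut at about 35% in these data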;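 further: loss of TO-PRO-1 fluorescence as compound displaces dye from 1x1 AA loop RNA; 0% = DMSO only wells and 100% = 100 µM mitoxantrone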
DNA CAG counter – disrupts DNA CAG TO-PRO-1 complex, flagging rCAG hits. shares compounds with rCAG binder-1. d(CAG) DNA oligo TO-PRO-1 dye displacement, fluorescence. inhibition, % at 3 µM. actives 94% (n = 4,300). AID 652068;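 active means inhibition above its plate's cutoff, the mean test-well inhibition plus 3 SD, cut at about 4.8% in these data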;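 further: 0% = DNA dye mix with DMSO and 100% = 100 µM mitoxantrone; hits displace the dye from DNA and so lower well fluorescence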
DNA CAG DR – disrupts DNA CAG TO-PRO-1 complex in dose response | DNA CAG/GTC duplex TO-PRO-1 dye displacement fluorescence | shares compounds with rCAG binder-1 | actives 20% (n = 250) | IC50, µM; in the data active means IC50 below about 10 µM
dCAG TOPRO ctr – DNA CAG dye complex inhibition, late stage dose response | shares compounds with rCAG binder-1 | actives 80% (n = 30) | IC50, µM | AID 720649 | d(CAG) DNA duplex TO-PRO-1 dye displacement, fluorescence
rCAG binder-2 – r(CAG) repeat RNA binding, TO-PRO-1 displacement | shares compounds with rCAG binder-1 | r(CAG) RNA TO-PRO-1 dye displacement, fluorescence | IC50, µM | actives 100% (n = 30) | AID 720651
PRMT1 confirm – confirmation of human PRMT1 inhibitors; actives 42% (n = 3,300); inhibition, % at 2.79 µM; recombinant His-PRMT1, activity-based probe fluorescence polarization; AID 687036; shares compounds with PRMT1 FP inh;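 active means mean inhibition across replicates above the hit cutoff derived for the earlier primary screen, cut at about 22% in these data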
* = called active by the depositor; · = no result given. Unless noted, how the calls were made is not given here.

SMILES | rCAG binder-1 | PRMT1 FP inh | SIAE inh | HTRA1 inh | mABHD4 FP | rCAG bind conf | DNA CAG counter | others
CCc1ccc(OCC(=O)Nc2nnc(-c3ccco3)s2)cc1 | 51.7* | 33.9* | 9.3 | -5.1 | -8.2 | 3.4 | -0.3 | PRMT1 confirm=3.5
CCOC(=O)c1cc(NC(=O)Nc2nccs2)c(C)nc1C | 2.1 | -2.0 | -6.4 | -4.4 | 2.1 | · | ·
Cc1cc(Br)cn2c(Cc3cccc(Cl)c3)c(-c3ccco3)nc12 | 41.7* | 43.7* | -7.3 | · | 14.4 | 18.0 | 5.2* | PRMT1 confirm=18.3
Cc1oc(-c2ccccc2)cc1C(=O)NC(Cc1c[nH]c2ccccc12)C(=O)O (stereo not drawn) | 40.4* | 30.2* | 0.8 | -9.4 | -6.9 | 51.9* | 17.5* | PRMT1 confirm=4.0
Cc1noc(NS(=O)(=O)c2ccc(N/C=C\C(=O)c3ccccc3)cc2)c1C | 14.7 | 0.2 | 8.8 | -1.0 | -1.6 | · | ·
Cc1ccccc1C(=O)N1CCC(C(=O)Nc2nc3ccc(F)cc3s2)CC1 | -2.2 | -5.2 | 2.5 | -10.9 | -3.0 | · | ·
O=C(CN1C(=O)/C(=C/c2ccco2)SC1=S)Nc1ccc(C(=O)O)c(O)c1 | 92.9* | 52.3* | -22.1 | -17.1 | -22.3 | 85.2* | 52.9* | PRMT1 confirm=34.9*
O=C(O)c1ccccc1NS(=O)(=O)c1cccc(-n2sc3ccccc3c2=O)c1 | 71.6* | 93.6* | -21.2 | -0.9 | 3.2 | 74.4* | 34.0* | DNA CAG DR=7.2*;PRMT1 confirm=93.0*
Cc1cccc(NC(=O)c2cccc(S(=O)(=O)Nc3ccccc3C(=O)O)c2)c1 | 52.0* | -1.6 | -7.9 | -16.3 | -10.9 | 32.4 | 7.5*
CC1=C(C(=O)Nc2ccccc2)C(c2ccc(C)o2)n2c(s/c(=C\c3ccco3)c2=O)=N1 (stereo not drawn) | 37.9* | 53.1* | -4.3 | 6.9 | 5.1 | 12.1 | 7.1* | PRMT1 confirm=-2.9
N#Cc1c(SCC(=O)Nc2nccs2)sc2c(O)cc(=O)[nH]c12 | 71.2* | 51.4* | -17.6 | -7.5 | -23.4 | 51.7* | 23.7* | PRMT1 confirm=26.6*
O=C(CN1C(=O)/C(=C/c2ccco2)SC1=S)Nc1ccc(O)c(C(=O)O)c1 | 88.4* | 49.7* | -8.0 | 2.7 | -28.9 | 82.0* | 47.1* | PRMT1 confirm=31.2*
N#Cc1c(N2CCN(c3ccc(F)cc3)CC2)nc(N)c2c(N)nc3c(c12)CC(=O)N3C1CC1 | 33.6 | 20.7 | 9.5 | 25.1 | 14.8 | · | ·
COc1cc(/C=N/NC(=S)NCCc2ccccc2)cc(OC)c1OC | -2.7 | -5.4 | 8.9 | -27.6 | 22.4 | · | ·
COc1cccc(CN(C)C(=O)c2ccc(OCC(=O)N3CCOCC3)c(OC)c2)c1 | -7.5 | -2.3 | -0.7 | 3.4 | 8.8 | · | ·
CC(=O)Nc1ccc(S(=O)(=O)Nc2nc3ccccc3nc2Nc2cccc(S(N)(=O)=O)c2)cc1 | 52.0* | 3.4 | -1.7 | -4.8 | 0.6 | 37.2* | 7.6*
Cc1ccc(CNC(=O)c2ccc(S(=O)(=O)N3CCCC3)cc2)cc1 | 0.4 | 2.0 | -3.3 | -2.2 | -1.6 | · | ·
O=C(O)/C(=C/c1ccc(Cl)c([N+](=O)[O-])c1)c1ccc(S(=O)(=O)N2CCCCC2)s1 | 89.2* | 38.7* | -20.4 | 0.8 | 9.9 | 76.9* | 40.5* | PRMT1 confirm=8.6
COc1ccc(S(=O)(=O)Nc2cc(Sc3ncn[nH]3)c(O)c3ccccc23)cc1 | 42.6* | 95.9* | 8.3 | · | 28.0 | 23.9 | 9.8* | PRMT1 confirm=86.9*
CC(C)(C)c1ccc(C(=O)N/C(=C\c2ccco2)C(=O)Nc2ccccc2C(=O)O)cc1 | 62.3* | 45.9* | -9.6 | -18.4 | -4.7 | 67.6* | 29.0* | PRMT1 confirm=0.7
CC1CCC(C(C)C)C(OC(=O)COC(=O)c2ccc(=O)[nH]c2)C1 (stereo not drawn) | -9.1 | -2.5 | -8.0 | -1.4 | -4.6 | · | ·
S=c1[nH]nc(-c2ccco2)n1/N=C/c1cccc(Cl)c1Cl | 57.0* | 33.2* | -15.4 | -10.1 | 8.1 | 48.1* | 14.7* | PRMT1 confirm=32.9*
COC(=O)CSCc1nc2ccccc2[nH]c1=O | 2.7 | 34.0* | 8.5 | -0.9 | 0.7 | · | · | PRMT1 confirm=55.4*
CC(C(=O)Nc1ccc(C(=O)O)c(O)c1)N1C(=O)/C(=C\c2ccco2)SC1=S (stereo not drawn) | · | · | · | 9.3 | · | · | ·
CCc1ccc(NC(=O)C(C)Sc2nc(-c3ccco3)c(C#N)c(=O)[nH]2)cc1 (stereo not drawn) | 79.5* | 25.8* | -12.7 | -40.9 | -13.6 | 69.6* | 32.7* | DNA CAG DR=9.65*;dCAG TOPRO ctr=3.34*;rCAG binder-2=1.14*;PRMT1 confirm=38.5*
SMILES | rCAG binder-1 | PRMT1 FP inh | SIAE inh | HTRA1 inh | mABHD4 FP | rCAG bind conf | DNA CAG counter | others
O=C(CNS(=O)(=O)c1ccc(Cl)s1)N1CCN(c2ccccn2)CC1 | 1.1 | 2.0 | 4.1 | · | 0.2 | · | ·
COc1cc(Cl)cc(C(=O)O)c1OCC(=O)O | -0.3 | 4.1 | 1.1 | 2.4 | -0.4 | · | ·
O=C(O)c1cc(S(=O)(=O)Nc2ccccc2Cc2ccccc2)ccc1Cl | 20.6 | 0.0 | -6.6 | -5.5 | -2.9 | · | ·
COC(=O)[C@]1(CNC(=O)C(F)(F)F)CC(=O)N(C)[C@@H]1c1ccccc1 | 0.7 | 2.5 | 4.8 | · | -1.9 | · | ·
Cc1ccc(N2C(=O)C3C4C=CC(CNC(=S)Nc5cccc(Cl)c5)(O4)C3C2=O)cc1 (stereo not drawn) | 11.4 | 90.0* | 1.6 | -38.0 | -8.5 | · | · | PRMT1 confirm=52.7*
Cn1ccnc1SCC(=O)c1ccc([N+](=O)[O-])cc1 | 8.1 | 1.9 | 3.5 | 5.4 | 3.1 | · | ·
COc1ccc(-n2c(SCC(=O)Nc3ccc(Cl)cc3)nc(O)c(Cc3ccccc3)c2=O)cc1 | 62.5* | 34.1* | -1.3 | -14.5 | -27.7 | 53.9* | 19.7* | PRMT1 confirm=31.6*
O=C1c2ccc(Br)cc2C(=O)N1c1ccc(Cc2ccncc2)cc1 | -2.0 | 0.3 | 2.4 | -5.5 | 1.8 | · | ·
Nc1c(C(=O)Nc2ccc(F)cc2)sc2nc(-c3ccco3)ccc12 | 34.9* | 43.9* | 15.0 | -0.5 | 12.8 | 55.3* | 25.9* | PRMT1 confirm=29.8*

Screens (PubChem BioAssay)
